Results: publication PMC2811258 (Biochemistry, 2009)
“And” between values parts separate entries of the source, which are not always exact repeats. Equal values may be shown once. “Also recorded” adds a separate entry of the source. Read-outs that look alike come from different tables or passages of the source.

Assays:
[1] = target: TmP4; details: read-out: Kd^ATP for TmP4; chromatographic approach; ref [2]; cited from earlier work
[2] = target: T1, TmCheA dimer (full-length T. maritima CheA) (Thermotoga maritima, UniProt Q56310); assay: Competition binding between ATP and TNP-ATP for TmCheA binding sites; details: 4 °C, Mg2+
T1 sequence (Q56310 1-671): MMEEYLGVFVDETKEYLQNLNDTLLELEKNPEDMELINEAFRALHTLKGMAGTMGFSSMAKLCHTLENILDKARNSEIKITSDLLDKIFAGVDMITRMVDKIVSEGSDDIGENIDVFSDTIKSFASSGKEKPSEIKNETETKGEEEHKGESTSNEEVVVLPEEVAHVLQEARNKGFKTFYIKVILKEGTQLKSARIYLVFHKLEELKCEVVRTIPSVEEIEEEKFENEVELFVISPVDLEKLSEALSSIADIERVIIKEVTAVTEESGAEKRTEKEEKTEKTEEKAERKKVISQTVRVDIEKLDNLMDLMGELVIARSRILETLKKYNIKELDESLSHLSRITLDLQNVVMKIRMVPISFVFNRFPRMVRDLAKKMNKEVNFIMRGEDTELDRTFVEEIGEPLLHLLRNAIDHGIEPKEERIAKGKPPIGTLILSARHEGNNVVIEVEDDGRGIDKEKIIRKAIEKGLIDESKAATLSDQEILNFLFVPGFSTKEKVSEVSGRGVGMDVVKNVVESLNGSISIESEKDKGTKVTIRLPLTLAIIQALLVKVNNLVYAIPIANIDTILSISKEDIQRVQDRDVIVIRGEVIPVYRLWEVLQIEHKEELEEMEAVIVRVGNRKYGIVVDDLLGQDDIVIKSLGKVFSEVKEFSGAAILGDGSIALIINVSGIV
In short: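 Competition titrations at 4 °C: TNP-ATP aliquots added to stirred full-length TmCheA (0.6 μM dimer) in TnM buffer (25 mM Tris, 0.5 mM EDTA, 10% glycerol, 25 mM NaCl, 50 mM K-glutamate, 20 mM MgCl2) containing 0, 2.34, 5.9, 11.9 or 23.4 mM ATP. Emission spectra (four-scan averages), background-corrected by mock titrations. At least two independent experiments averaged.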

[3] = target: T2, TmP4 (isolated P4 domain of T. maritima CheA, monomer) (Thermotoga maritima, UniProt Q56310); assay: Fluorescence-monitored TNP-ATP binding titrations with TmP4; details: 4 °C, Mg2+; λex 520 nm, emission 530–600 nm
T2 sequence (Q56310 356-540): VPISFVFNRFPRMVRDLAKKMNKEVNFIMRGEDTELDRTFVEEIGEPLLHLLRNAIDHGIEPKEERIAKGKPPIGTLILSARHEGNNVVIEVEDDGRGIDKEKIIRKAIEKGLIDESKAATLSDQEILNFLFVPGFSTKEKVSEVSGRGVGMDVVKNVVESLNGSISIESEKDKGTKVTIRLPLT

[4] = target: T1, TmCheA dimer (full-length T. maritima CheA); format: binding; details: 4 °C
[5] = target: TmP4; details: read-out: Upper limit of Kd for the TmP4–TNP-ATP binding interaction; previous work; ref [2]; cited from earlier work
[6] = without versus with 20 mM MgCl2

## Nc1ncnc2c1ncn2[C@@H]1O[C@H](COP(=O)(O)OP(=O)(O)OP(=O)(O)O)[C@@H](O)[C@H]1O [ATP]
[1]
  Kd: 15000 nM
[2]
  Kd2^ATP/Kd1^ATP (affinity difference between the two sites): ~10^3 fold
[2]; read-out: Kd1^ATP (high-affinity site of TmCheA dimer), effect of competitor ATP on apparent Kd1^TNP
  Kd: ~6000 nM and 6000 nM

## Nc1ncnc2c1ncn2[C@@H]1O[C@H](COP(=O)(O)OP(=O)(O)OP(=O)(O)O)[C@H]2OC3(O[C@H]21)C([N+](=O)[O-])=CC(=[N+]([O-])[O-])C=C3[N+](=O)[O-] (some centres unmarked) [TNP-ATP, 2′(3′)-O-(2,4,6-trinitrophenyl)adenosine 5′-triphosphate]
[3]
  IMFC (integrated molar fluorescence coefficient) of the TmP4 · TNP-ATP complex: 1.9 × 10^6 cps/μM
[4]; 20 mM MgCl2, 0.6 μM TmCheA dimer, two-site model
  IMFC of T.AA.T complex: 9.5 × 10^6 cps/μM
[4]; 20 mM MgCl2, TmCheA titrated with excess TNP nucleotide
  IMFC of T.AA complex (IMFC site 1): 2.0 × 10^6 cps/μM
[4]; Mg2+
  IMFC site 2 (second, low-affinity site): 7.5 × 10^6 cps/μM
[4]; Mg2+, TmCheA added to 0.28 μM TNP-ATP
  IMFC of T.AA complex from reverse stoichiometry titration: ~2× 10^6 cps/μM and 2.0 × 10^6 cps/μM
[4]; no MgCl2, 20 mM Na2EDTA
  IMFC of T.AA complex, absence of Mg2+: 2.4 × 10^6 cps/μM
  IMFC of T.AA.T complex, absence of Mg2+: 8.9 × 10^6 cps/μM
[4]; [6]
  Decrease of site 2 affinity in the absence of Mg2+: 5 fold
  Effect of Mg2+ removal on site 1 binding: insensitive to the presence or absence of Mg^2+
[4]; Kd1^TNP (high-affinity site 1 of TmCheA dimer), Mg2+, forward and reverse titrations at low protein and ligand concentrations (0.002–0.003 μM)
  Kd: ~1.6 nM and 1.6 nM
[4]; Kd1^TNP, titration of CheA with excess TNP-ATP, Mg2+, 0.003 μM TmCheA dimer, one-site binding model
  Kd: 1.8 nM
[4]; Kd1^TNP, titration of TNP-ATP with excess TmCheA, Mg2+, 0.002 μM TNP-ATP, one-site binding model
  Kd: 1.4 nM
[4]; reverse titration, 0.28 μM TNP-ATP, Mg2+
  Binding stoichiometry of high-affinity TNP-ATP binding to TmCheA dimer: each TmCheA dimer can bind one molecule of TNP-ATP with high affinity; also recorded: one TNP-ATP per CheA dimer
[5]
  Kd: ≤ 10 nM
